{"data": "Published values gathered from unrelated publications", "target": "Casein kinase I isoform delta (CSNK1D, Homo sapiens, UniProt P48730)"}
{"Structure (SMILES)": "CN(C)c1nccc(-c2cnn3ncccc23)n1", "assay": "binding", "setting": "1 µM", "remaining binding": "62%"}
{"Structure (SMILES)": "CN(C)CC#Cc1ccc(OCCCc2sc(N3CCc4cccc(C(=O)Nc5nc6ccccc6s5)c4C3)nc2C(=O)O)c(F)c1", "assay": "cell-free assay, competition with immobilised ligand", "setting": "1 µM", "remaining binding": "95%"}
{"Structure (SMILES)": "N[C@@H]1CCN(c2nccc(-c3cnn4ncccc34)n2)C1", "assay": "binding", "setting": "1 µM", "remaining binding": "14%"}
{"Structure (SMILES)": "COc1cnc(Nc2cccc(S(N)(=O)=O)c2)nc1N1CCN(c2ccccc2)C(=O)C1", "assay": "binding, competition with immobilised ligand", "setting": "1 µM", "remaining binding": "98%"}
{"Structure (SMILES)": "CN(C)c1ncnc(-c2ccc3nc(Nc4cc(CN5CCN(C(=O)CC(F)(F)F)CC5)ccn4)[nH]c3c2)c1Cl", "assay": "cell-free assay, competition with immobilised ligand", "setting": "1 µM", "remaining binding": "83%"}
{"Structure (SMILES)": "CC(C)(C)c1ccc(-c2nc(CBr)nn2-c2cccc(O)c2)cc1", "assay": "cell-free assay, competition with immobilised ligand", "setting": "10 µM", "remaining binding": "82%"}
{"Structure (SMILES)": "Nc1ncc2c(n1)-c1c([nH]c3ccc(C#CC4CC4)cc13)CCCC2", "assay": "binding, competition with immobilised ligand", "setting": "1 µM", "remaining binding": "91%"}
{"Structure (SMILES)": "CN(C)c1nccc(-c2cnc3ncccn23)n1", "assay": "binding", "setting": "1 µM", "remaining binding": "57%"}
{"Structure (SMILES)": "O=C(NCCCN1CCOCC1)c1ccc(Nc2ncc(Cl)c(-c3ccc(Cl)s3)n2)cc1", "assay": "binding, competition with immobilised ligand", "setting": "1 µM", "remaining binding": "100%"}
{"Structure (SMILES)": "Cc1c(NC(=O)c2cc(C(N)=O)nc3cc(F)ccc23)c(C(F)(F)F)nn1Cc1ccc(C(C)(C)C)cc1", "assay": "cell-free assay, competition with immobilised ligand", "setting": "1 µM", "remaining binding": "81%"}
{"Structure (SMILES)": "O=C(NCC1CCOCC1)c1n[nH]cc1NC(=O)c1c(F)cccc1F", "assay": "binding, competition with immobilised ligand", "setting": "1 µM", "remaining binding": "77%"}
{"Structure (SMILES)": "CN(CCCC(F)(F)F)c1nccc(-c2cnn3ncccc23)n1", "assay": "binding", "setting": "1 µM", "remaining binding": "100%"}
{"Structure (SMILES)": "FC(F)(F)Oc1cccc(-c2cnc3ccc(-c4ccncc4)nn23)c1", "assay": "cell-free assay, competition with immobilised ligand", "setting": "5 µM", "remaining binding": "56%"}
{"Structure (SMILES)": "NC(=O)c1nc(Nc2ccccc2)sc1NC(=O)C1CCCCC1", "assay": "cell-free assay, competition with immobilised ligand", "setting": "10 µM", "remaining binding": "6.8%"}
{"Structure (SMILES)": "CN(C(=O)c1ccccc1)c1cc(N(C)c2ccc3c(c2)CCc2ccc(C(=O)NCCN4CCOCC4)cc2C3=O)ccc1F", "assay": "cell-free assay, competition with immobilised ligand", "setting": "1 µM", "remaining binding": "100%"}
{"Structure (SMILES)": "C=CC(=O)N1CCC(C(=O)NCC(=O)N2CCN(c3nc(-c4cnc(N)nc4C(F)F)nc(N4CCOCC4)n3)CC2)CC1", "assay": "binding, competition with immobilised ligand", "setting": "1 µM", "remaining binding": "100%"}
{"Structure (SMILES)": "CCN1CCN(Cc2ccc(C(=O)Nc3ccc(C)c(Oc4ccc5c(c4)CC(=O)N5)c3)cc2C(F)(F)F)CC1", "assay": "binding, competition with immobilised ligand", "setting": "1 µM", "remaining binding": "88%"}
{"Structure (SMILES)": "O=C(c1ccc(Nc2ncc(Cl)c(-c3cc4ccccc4s3)n2)cc1)N1CCC(N2CCCC2)CC1", "assay": "binding, competition with immobilised ligand", "setting": "1 µM", "remaining binding": "100%"}
{"Structure (SMILES)": "CNC(=O)Nc1ccc2c(c1)[C@@]1(CC2)OC(=O)N(CC(=O)N(Cc2ccc(F)cc2)[C@@H](C)C(F)(F)F)C1=O", "assay": "cell-free assay, competition with immobilised ligand", "setting": "1 µM", "remaining binding": "100%"}
{"Structure (SMILES)": "F[C@@H]1CCN(c2nccc(-c3cnn4ncccc34)n2)C1", "assay": "binding", "setting": "1 µM", "remaining binding": "83%"}
{"Structure (SMILES)": "O=C(Nc1cccnn1)N1CCC(=Cc2cccc(Oc3ccc(C(F)(F)F)cn3)c2)CC1", "assay": "cell-free assay, competition with immobilised ligand", "setting": "1 µM", "remaining binding": "100%"}
{"Structure (SMILES)": "O=C(c1ccc(Nc2ncc(Cl)c(-c3ccc(Cl)s3)n2)cc1)N1CCC(N2CCCC2)CC1", "assay": "binding, competition with immobilised ligand", "setting": "1 µM", "remaining binding": "100%"}
{"Structure (SMILES)": "CNC(=O)Nc1ccc2c(c1)CC[C@@]21OC(=O)N(CC(=O)N(Cc2ccc(F)cc2)[C@@H](C)C(F)(F)F)C1=O", "assay": "cell-free assay, competition with immobilised ligand", "setting": "1 µM", "remaining binding": "99%"}
{"Structure (SMILES)": "C[C@H]1CCN(c2nccc(-c3cnn4ncccc34)n2)C1", "assay": "binding", "setting": "1 µM", "remaining binding": "71%"}
